In ChEMBL document CHEMBL1142984, “Stabilization of G-quadruplex DNA and down-regulation of oncogene c-myc by quindoline derivatives” (J Med Chem, 2007):
Calls of active or inactive are those of the source. The calls are words filed in the database; no cut-off is given here.

How the values were obtained:
[1] = Inhibition of Pu27-13, 14 oligomer hybridization with Pu27rev at 36 uM by PCR stop assay
In short: (§1)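 Test oligomer plus complementary strand ([…]) in 1×PCR buffer with 0.16 mM dNTP, 2.5 U Taq and derivative […]. Cycling: 94 C 3 min, then 30 cycles of 94 C 30 s, 58 C 30 s, 72 C 30 s. Products run on 15% nondenaturing polyacrylamide in 1×TBE, silver stained; quadruplex stabilization blocks extension.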

[2] = Inhibition of Pu27 oligomer hybridization with Pu27rev at 18 uM by PCR stop assay; in short: as §1
[3] = Stabilization of Pu27 oligomer by inducing G-quadruplex formation assessed as inhibition of hybridization with Pu27rev by PCR stop assay; in short: as §1
[4] = Inhibition of Pu27 oligomer hybridization with Pu27rev at 36 uM by PCR stop assay; in short: as §1
HepG2 [5] = assay: Growth inhibition in HepG2 cells after 7 days; type: functional, cell-based; conditions: Homo sapiens, HepG2, 168 h
In short: (§2)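 Hep G2 cells in RPMI-1640 with 10% FBS at 37 C, 5% CO2. About 5000 cells seeded; compound ([…], freshly dissolved) added 24 h after plating and re-added at day 5. Cell counts and viability by trypan blue exclusion daily, days 1 to 8. IC50 calculated at days 5 and 7 of treatment.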

Ramos = assay: Inhibition of c-myc expression in Ramos cells at 10 uM; type: functional, cell-based; conditions: Homo sapiens
In short: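 Ramos cells (about 1 × 105 seeded) treated with derivative at […] and harvested 24 h later alongside untreated cells. RNA reverse transcribed at 42 C for 60 min. PCR used […], 36 cycles (95/50/72 C, 1 min each). Products resolved on 1.5% agarose.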

HepG2 [6] = assay: Inhibition of c-myc expression in HepG2 cells at 100 uM; type: functional, cell-based; conditions: Homo sapiens
In short: (§3)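 About 5 × 10^5 Hep G2 cells seeded, treated 24 h after plating with derivative (6.25 to 100 µM) for 24 h. Total RNA extracted and reverse transcribed at 42 C for 60 min. PCR used […], 500 µM dNTPs, 36 cycles (95/50/72 C, 1 min each). Products read on 1.5% agarose against β-actin.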

HepG2 [7] = assay: Growth inhibition in HepG2 cells after 5 days; type: functional, cell-based; conditions: Homo sapiens, HepG2, 120 h; in short: as §2
HepG2 [8] = assay: Inhibition of c-myc expression in HepG2 cells at 50 uM; type: functional, cell-based; conditions: Homo sapiens; in short: as §3
[9] = Inhibition of Pu27 oligomer hybridization with Pu27rev at 6 uM by PCR stop assay; in short: as §1

Activity [1] | Activity [2] | Activity [3] | Activity [4] | IC50 (HepG2 [5]) | IC50 (HepG2 [7]) | Activity [9] | Structure (SMILES) | Activity (Ramos) | Activity (HepG2 [6]) | Activity (HepG2 [8])
inactive | Active | Active |  |  |  |  | CN(C)CCNc1c2ccccc2nc2c1oc1ccccc12 |  |  | 
inactive |  | Active | Active | 1300 nM | 1000 nM |  | OCCCNc1c2ccccc2nc2c1[nH]c1ccccc12 | Active | Active | 
inactive | Active | Active |  |  |  |  | CN(C)CCNc1c2ccccc2nc2c1[nH]c1ccccc12 |  |  | 
inactive |  | Active |  | 300 nM | 200 nM | Active | CCN(CC)CCNc1c2ccccc2nc2c1[nH]c1ccccc12 | Active |  | Active
inactive |  | Active | Active |  |  |  | OCCNc1c2ccccc2nc2c1[nH]c1ccccc12 |  |  | 
inactive |  | Active | Active |  |  |  | OCCNc1c2ccccc2nc2c1oc1ccccc12 |  |  | 
inactive |  | Active | Active |  |  |  | OCCCNc1c2ccccc2nc2c1oc1ccccc12 |  |  | 
inactive | Active | Active |  |  |  |  | CN(C)CCCNc1c2ccccc2nc2c1oc1ccccc12 |  |  | 
inactive | Active | Active |  |  |  |  | CCN(CC)CCNc1c2ccccc2nc2c1oc1ccccc12 |  |  | 

Structure (SMILES) | Activity [1] | Activity [2] | Activity [3] | Activity [4] | IC50 (HepG2 [5]) | IC50 (HepG2 [7]) | Activity [9] | Activity (Ramos) | Activity (HepG2 [6]) | Activity (HepG2 [8])
CN(C)CCCNc1c2ccccc2nc2c1[nH]c1ccccc12 | inactive | Active | Active |  |  |  |  |  |  | 
